Molecules are shown by their SMILES. Converted amounts (≈) assume the structure as drawn.

Type in all cases: functional
For one assay, the system named is Escherichia coli. Description: Antimicrobial activity against Escherichia coli ATCC 10536 after 24 hrs by broth microdilution assay. The settings on record: ATCC 10536, 24 h. In short, it runs like this:
(§1)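 Broth dilution MIC. Stock is 10 mg compound in 1 mL DMSO, serially diluted in Mueller–Hinton broth for bacteria or Sabouraud liquid medium for yeasts and mould. Tubes are inoculated at 10⁵ cfu/mL and incubated at 37 °C for 24 h. Controls are medium alone and medium with DMSO at matching dilutions. MIC is the lowest concentration giving complete growth inhibition.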

The next assay concerns Saccharomyces cerevisiae. Nature of the assay: Antimicrobial activity against Saccharomyces cerevisiae ATCC 9763 after 24 hrs by broth microdilution assay. The settings on record: ATCC 9763, 24 h. The method, boiled down:
as §1
(In broth dilution the organism is exposed to a series of concentrations in liquid medium.)

Another assay concerns Aspergillus niger. Description: Antimicrobial activity against Aspergillus niger ATCC 6275 after 24 hrs by broth microdilution assay. The settings on record: ATCC 6275, 24 h. In short, it runs like this: as §1
The subject of the next assay is Candida tropicalis. Description: Antimicrobial activity against Candida tropicalis ATCC 1369 after 24 hrs by broth microdilution assay. The settings on record: ATCC 1369, 24 h. In short, it runs like this:
as §1

In assay [1] the test system is Mycobacterium tuberculosis. Nature of the assay: Antimycobacterial activity against Mycobacterium tuberculosis H37Rv after 21 days by broth dilution assay. The settings on record: 504 h. The method, boiled down:
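Middlebrook 7H9 broth with 10% albumin-dextrose-catalase and 0.2% glycerol; frozen culture thawed, diluted to 10⁵ cfu/mL and used as inoculum. Compounds taken up in DMSO and diluted twice in broth, 1.3% DMSO final. Incubated at 37 °C. Growth judged by eye against drug-free and inoculum-free controls and isoniazid. MIC is the lowest concentration inhibiting ≥99% of the starting population.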

The next assay deals with Klebsiella pneumoniae. Nature of the assay: Antimicrobial activity against Klebsiella pneumoniae ATCC 10031 after 24 hrs by broth microdilution assay. The settings on record: ATCC 10031, 24 h. The method, boiled down:
as §1

Another assay deals with Pseudomonas aeruginosa. Nature of the assay: Antimicrobial activity against Pseudomonas aeruginosa ATCC 10145 after 24 hrs by broth microdilution assay. The settings on record: ATCC 10145, 24 h. In short, it runs like this:
as §1

The next assay concerns Bacillus subtilis. Description: Antimicrobial activity against Bacillus subtilis ATCC 60511 after 24 hrs by broth microdilution assay. The settings on record: ATCC 60511, 24 h. In short, it runs like this:
as §1

The test system of another assay is Staphylococcus aureus. Nature of the assay: Antimicrobial activity against Staphylococcus aureus ATCC 11632 after 24 hrs by broth microdilution assay. The settings on record: ATCC 11632, 24 h. The method, boiled down:
as §1

Another assay deals with Enterococcus faecalis. Nature of the assay: Antimicrobial activity against Streptococcus faecalis ATCC 14506 after 24 hrs by broth microdilution assay. The settings on record: ATCC 14506, 24 h. The method, boiled down:
as §1

As for `CC(C)c1csc(-c2nnc(S)n2/N=C/c2ccc(Br)cc2)n1`, the MIC worked out at 62.5 µg/mL (≈ 153 µM) with Escherichia coli; 125 µg/mL (≈ 306 µM) against Saccharomyces cerevisiae; 62.5 µg/mL (≈ 153 µM) in the assay on Aspergillus niger; 62.5 µg/mL (≈ 153 µM) against Candida tropicalis; 125 µg/mL (≈ 306 µM) in [1]; 125 µg/mL (≈ 306 µM) in the assay on Klebsiella pneumoniae. In addition, the MIC in the assay on Pseudomonas aeruginosa amounted to 62.5 µg/mL (≈ 153 µM); in the assay on Bacillus subtilis it was 125 µg/mL (≈ 306 µM); against Staphylococcus aureus it was 62.5 µg/mL (≈ 153 µM); against Enterococcus faecalis it was 125 µg/mL (≈ 306 µM).
Turning to `COc1cc(/C=N/n2c(S)nnc2-c2nc(C(C)C)cs2)cc(OC)c1OC`, the MIC stood at 62.5 µg/mL (≈ 149 µM) against Escherichia coli; 62.5 µg/mL (≈ 149 µM) with Saccharomyces cerevisiae; 62.5 µg/mL (≈ 149 µM) with Aspergillus niger; 125 µg/mL (≈ 298 µM) against Candida tropicalis; 125 µg/mL (≈ 298 µM) in assay [1]; 62.5 µg/mL (≈ 149 µM) against Klebsiella pneumoniae. Besides, the MIC in the assay with Pseudomonas aeruginosa stood at 125 µg/mL (≈ 298 µM); against Bacillus subtilis, 125 µg/mL (≈ 298 µM); with Staphylococcus aureus, 125 µg/mL (≈ 298 µM); in the assay on Enterococcus faecalis, 62.5 µg/mL (≈ 149 µM).
As for `COc1ccc(-c2nnc(-c3nc(C(C)C)cs3)o2)cc1`, the MIC in the assay on Escherichia coli was found to be 16 µg/mL (≈ 53.1 µM); against Saccharomyces cerevisiae, 31.2 µg/mL (≈ 104 µM); against Aspergillus niger it was 31.2 µg/mL (≈ 104 µM); in the assay with Candida tropicalis, 31.2 µg/mL (≈ 104 µM); in assay [1], 16 µg/mL (≈ 53.1 µM); against Klebsiella pneumoniae, 31.2 µg/mL (≈ 104 µM). In addition, the MIC was 16 µg/mL (≈ 53.1 µM) against Pseudomonas aeruginosa, 31.2 µg/mL (≈ 104 µM) against Bacillus subtilis, 31.2 µg/mL (≈ 104 µM) in the assay with Staphylococcus aureus and 31.2 µg/mL (≈ 104 µM) against Enterococcus faecalis.
Turning to `CC(C)c1csc(-c2nnc(S)n2/N=C/c2ccc(N(C)C)cc2)n1`, the MIC with Escherichia coli was found to be 16 µg/mL (≈ 43 µM); in the assay with Saccharomyces cerevisiae, 31.2 µg/mL (≈ 83.9 µM); in the assay with Aspergillus niger, 16 µg/mL (≈ 43 µM); against Candida tropicalis it was 125 µg/mL (≈ 336 µM); in assay [1], 125 µg/mL (≈ 336 µM); with Klebsiella pneumoniae, 16 µg/mL (≈ 43 µM). Further, the MIC against Pseudomonas aeruginosa is 16 µg/mL (≈ 43 µM); with Bacillus subtilis, 31.2 µg/mL (≈ 83.9 µM); in the assay on Staphylococcus aureus it was 16 µg/mL (≈ 43 µM); with Enterococcus faecalis, 125 µg/mL (≈ 336 µM).
Consider `CC(C)c1csc(-c2nnc3sc(-c4ccc([N+](=O)[O-])cc4)nn23)n1`, for which the MIC with Escherichia coli is 125 µg/mL (≈ 336 µM); against Saccharomyces cerevisiae, 8 µg/mL (≈ 21.5 µM); in the assay on Aspergillus niger, 16 µg/mL (≈ 43 µM); with Candida tropicalis it was 8 µg/mL (≈ 21.5 µM); in assay [1] it was 31.2 µg/mL (≈ 83.9 µM); against Klebsiella pneumoniae it was 16 µg/mL (≈ 43 µM). Further, the MIC against Pseudomonas aeruginosa was 31.2 µg/mL (≈ 83.9 µM); with Bacillus subtilis it was 16 µg/mL (≈ 43 µM); against Staphylococcus aureus, 125 µg/mL (≈ 336 µM); in the assay with Enterococcus faecalis, 125 µg/mL (≈ 336 µM).
In the case of `Cc1ccc(-c2nn3c(-c4nc(C(C)C)cs4)nnc3s2)cc1`, the minimum inhibitory concentration (MIC) against Escherichia coli was 125 µg/mL (≈ 366 µM); in the assay on Saccharomyces cerevisiae it was 250 µg/mL (≈ 732 µM); in the assay on Aspergillus niger it was 125 µg/mL (≈ 366 µM); in the assay on Candida tropicalis it was 125 µg/mL (≈ 366 µM); in assay [1], 31.2 µg/mL (≈ 91.5 µM); against Klebsiella pneumoniae, 250 µg/mL (≈ 732 µM). Moreover, the MIC against Pseudomonas aeruginosa was determined as 62.5 µg/mL (≈ 183 µM); in the assay on Bacillus subtilis it was 62.5 µg/mL (≈ 183 µM); against Staphylococcus aureus, 125 µg/mL (≈ 366 µM); against Enterococcus faecalis, 125 µg/mL (≈ 366 µM).
As to `CC(C)c1csc(-c2nnc3sc(-c4ccc(O)cc4)nn23)n1`, the MIC against Escherichia coli worked out at 125 µg/mL (≈ 364 µM); against Saccharomyces cerevisiae, 250 µg/mL (≈ 728 µM); against Aspergillus niger it was 125 µg/mL (≈ 364 µM); with Candida tropicalis it was 125 µg/mL (≈ 364 µM); in assay [1] it was 62.5 µg/mL (≈ 182 µM); in the assay on Klebsiella pneumoniae, 125 µg/mL (≈ 364 µM). For the same compound, the MIC against Pseudomonas aeruginosa was found to be 125 µg/mL (≈ 364 µM); with Bacillus subtilis, 125 µg/mL (≈ 364 µM); against Staphylococcus aureus it was 250 µg/mL (≈ 728 µM); against Enterococcus faecalis, 125 µg/mL (≈ 364 µM).
Consider `COc1ccc(-c2nn3c(-c4nc(C(C)C)cs4)nnc3s2)cc1`, for which the MIC in the assay on Escherichia coli is 125 µg/mL (≈ 350 µM); against Saccharomyces cerevisiae it was 16 µg/mL (≈ 44.8 µM); against Aspergillus niger it was 31.2 µg/mL (≈ 87.4 µM); in the assay on Candida tropicalis it was 16 µg/mL (≈ 44.8 µM); in [1], 31.2 µg/mL (≈ 87.4 µM); against Klebsiella pneumoniae it was 31.2 µg/mL (≈ 87.4 µM). Further, the MIC was 31.2 µg/mL (≈ 87.4 µM) with Pseudomonas aeruginosa, 125 µg/mL (≈ 350 µM) with Bacillus subtilis, 31.2 µg/mL (≈ 87.4 µM) in the assay with Staphylococcus aureus and 16 µg/mL (≈ 44.8 µM) in the assay on Enterococcus faecalis.
Turning to `CC(C)c1csc(-c2nnc(S)n2/N=C/c2ccccc2)n1`, the MIC against Escherichia coli is 62.5 µg/mL (≈ 190 µM); against Saccharomyces cerevisiae it was 125 µg/mL (≈ 379 µM); in the assay with Aspergillus niger, 62.5 µg/mL (≈ 190 µM); with Candida tropicalis it was 62.5 µg/mL (≈ 190 µM); in [1] it was 62.5 µg/mL (≈ 190 µM); against Klebsiella pneumoniae it was 31.2 µg/mL (≈ 94.9 µM). For the same compound, the MIC was found to be 31.2 µg/mL (≈ 94.9 µM) against Pseudomonas aeruginosa, 31.2 µg/mL (≈ 94.9 µM) in the assay on Bacillus subtilis, 250 µg/mL (≈ 759 µM) against Staphylococcus aureus and 31.2 µg/mL (≈ 94.9 µM) against Enterococcus faecalis.
Regarding `CC(C)c1csc(-c2nnc3sc(-c4ccccc4)nn23)n1`, the MIC was determined as 125 µg/mL (≈ 382 µM) in the assay on Escherichia coli; 125 µg/mL (≈ 382 µM) in the assay on Saccharomyces cerevisiae; 31.2 µg/mL (≈ 95.4 µM) with Aspergillus niger; 125 µg/mL (≈ 382 µM) in the assay on Candida tropicalis; 62.5 µg/mL (≈ 191 µM) in assay [1]; 125 µg/mL (≈ 382 µM) against Klebsiella pneumoniae. The MIC in the assay with Pseudomonas aeruginosa was 31.2 µg/mL (≈ 95.4 µM); with Bacillus subtilis, 16 µg/mL (≈ 48.9 µM); in the assay with Staphylococcus aureus it was 125 µg/mL (≈ 382 µM); against Enterococcus faecalis, 16 µg/mL (≈ 48.9 µM).
With `CC(C)c1csc(-c2nnc(S)n2/N=C/C=C/c2ccccc2)n1`, the minimal inhibitory concentration (MIC) against Escherichia coli turned out to be 4 µg/mL (≈ 11.3 µM); in the assay with Saccharomyces cerevisiae it was 31.2 µg/mL (≈ 87.9 µM); with Aspergillus niger, 125 µg/mL (≈ 352 µM); in the assay on Candida tropicalis, 31.2 µg/mL (≈ 87.9 µM); in assay [1], 4 µg/mL (≈ 11.3 µM); against Klebsiella pneumoniae it was 4 µg/mL (≈ 11.3 µM). The minimum inhibitory concentration (MIC) worked out at 16 µg/mL (≈ 45 µM) in the assay on Pseudomonas aeruginosa, 8 µg/mL (≈ 22.5 µM) against Bacillus subtilis, 8 µg/mL (≈ 22.5 µM) against Staphylococcus aureus and 31.2 µg/mL (≈ 87.9 µM) with Enterococcus faecalis.

One may read the MIC as the smallest concentration in the dilution series that meets the test's criterion for growth inhibition.

The record behind these values is ChEMBL document CHEMBL1157864, “Synthesis of some novel 2-substituted-5-[isopropylthiazole] clubbed 1,2,4-triazole and 1,3,4-oxadiazoles as potential antimicrobial and antitubercular agents” (Eur J Med Chem, 2010).
